# In ChEMBL document CHEMBL1147437, “Omega-carboxypyridyl substituted ureas as Raf kinase inhibitors: SAR of the amide substituent” (Bioorg Med Chem Lett, 2004):
# What was measured:
# [1] = biological target: RAF proto-oncogene serine/threonine-protein kinase (Homo sapiens, UniProt P04049); assay: Inhibitory activity against human Raf-1 kinase
# Procedure, shortened: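 EE-tagged c-Raf and Mek made in baculovirus-infected Sf-9 cells, immuno-affinity purified. Raf (4 μg/mL) with Mek substrate (20 μg/mL) in 200 mM Tris pH 8.2, 100 mM NaCl, 20 mM 2-mercaptoethanol; compound added before starting with 10 μM γ-[³³P]ATP stock. 32 °C, 25 min; phosphocellulose filter capture, scintillation count.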
# [2] = Solubility at pH 2.7; assay type: physicochemical; conditions: buffer
# [3] = Solubility at pH 7.2; assay type: physicochemical; conditions: buffer
# Procedure, shortened: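 Aqueous solubility determined in 0.5× PBS at pH 7.2; reported in µg/mL.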
# Sequence of RAF proto-oncogene serine/threonine-protein kinase (P04049 whole entry): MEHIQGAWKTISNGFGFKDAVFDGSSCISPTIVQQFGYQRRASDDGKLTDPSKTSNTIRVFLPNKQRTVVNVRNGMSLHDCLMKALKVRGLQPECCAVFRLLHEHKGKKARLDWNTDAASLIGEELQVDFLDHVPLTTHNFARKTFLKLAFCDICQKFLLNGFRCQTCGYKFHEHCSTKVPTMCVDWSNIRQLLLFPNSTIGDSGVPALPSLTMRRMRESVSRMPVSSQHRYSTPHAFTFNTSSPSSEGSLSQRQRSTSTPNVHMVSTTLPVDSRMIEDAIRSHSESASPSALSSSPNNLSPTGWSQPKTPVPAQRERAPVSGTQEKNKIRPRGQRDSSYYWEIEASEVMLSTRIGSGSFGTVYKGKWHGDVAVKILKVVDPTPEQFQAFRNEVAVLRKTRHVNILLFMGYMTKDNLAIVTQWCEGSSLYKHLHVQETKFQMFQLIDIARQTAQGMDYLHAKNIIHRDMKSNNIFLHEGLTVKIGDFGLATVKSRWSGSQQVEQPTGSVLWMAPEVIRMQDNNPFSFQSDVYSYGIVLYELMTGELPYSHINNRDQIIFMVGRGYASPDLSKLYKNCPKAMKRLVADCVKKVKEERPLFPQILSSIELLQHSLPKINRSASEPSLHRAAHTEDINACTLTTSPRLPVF
Compound,IC50 [1] [nM],solubility [2] [µg/mL],solubility [3] [µg/mL]
CNC(=O)c1cncc(Oc2ccc(NC(=O)Nc3ccc(Cl)c(C(F)(F)F)c3)cc2)c1,50,,
COc1ccc(C(F)(F)F)cc1NC(=O)Nc1ccc(Oc2cccc(C(=O)Nc3ccc(N(C)C)cc3)c2)cc1,410,,
CC(C)(C)c1cc(NC(=O)Nc2ccc(Oc3cccc(C(=O)NCc4ccccc4)c3)cc2)no1,460,,
O=C(Nc1ccc(Oc2ccnc(C(=O)NCCN3CCOCC3)c2)cc1)Nc1ccc(Br)c(C(F)(F)F)c1,60,39,≤ 5
CC(C)NC(=O)c1cc(Oc2ccc(NC(=O)Nc3ccc(Cl)c(C(F)(F)F)c3)cc2)ccn1,2300,,
CNC(=O)c1cc(Oc2ccc(NC(=O)Nc3cc(C(F)(F)F)ccc3OC)cc2)ccn1,53,,
CNC(=O)c1cccc(Oc2ccc(NC(=O)Nc3cc(C(F)(F)F)ccc3OC)cc2)c1,130,,
CNC(=O)c1cccc(Oc2ccc(NC(=O)Nc3ccc(Cl)c(C(F)(F)F)c3)cc2)c1,130,,
O=C(Nc1ccc(Oc2cncc(C(=O)NCCN3CCOCC3)c2)cc1)Nc1ccc(Cl)c(C(F)(F)F)c1,140,36,≤ 5
COc1ccc(NC(=O)c2cccc(Oc3ccc(NC(=O)Nc4cc(C(F)(F)F)ccc4OC)cc3)c2)cn1,150,,
CCNC(=O)c1cc(Oc2ccc(NC(=O)Nc3cc(C(F)(F)F)ccc3OC)cc2)ccn1,460,,
O=C(Nc1ccc(Oc2cccc(C(=O)Nc3cccnc3)c2)cc1)Nc1ccc(Cl)c(C(F)(F)F)c1,44,,
CN(C)C(=O)c1cc(Oc2ccc(NC(=O)Nc3ccc(Br)c(C(F)(F)F)c3)cc2)ccn1,170,,
CCNC(=O)c1cccc(Oc2ccc(NC(=O)Nc3cc(C(C)(C)C)on3)cc2)c1,130,,
CN(C)C(=O)c1cc(Oc2ccc(NC(=O)Nc3ccc(Cl)c(C(F)(F)F)c3)cc2)ccn1,300,,
O=C(Nc1ccc(Oc2cccc(C(=O)NCCN3CCOCC3)c2)cc1)Nc1ccc(Cl)c(C(F)(F)F)c1,70,,
O=C(Nc1ccc(Oc2cccc(C(=O)NCCNc3ccccc3)c2)cc1)Nc1ccc(Cl)c(C(F)(F)F)c1,160,,
O=C(Nc1ccc(Oc2ccnc(C(=O)NCCN3CCOCC3)c2)cc1)Nc1ccc(Cl)c(C(F)(F)F)c1,73,141,≤ 5
COc1ccc(C(F)(F)F)cc1NC(=O)Nc1ccc(Oc2ccnc(C(=O)N(C)C)c2)cc1,330,,
COc1ccc(C(F)(F)F)cc1NC(=O)Nc1ccc(Oc2cccc(C(=O)Nc3ccc(N4CCOCC4)cc3)c2)cc1,210,,
CNC(=O)c1cccc(Oc2ccc(NC(=O)Nc3cc(C(C)(C)C)on3)cc2)c1,120,,

Compound,IC50 [1] [nM],solubility [2] [µg/mL],solubility [3] [µg/mL]
CC(C)(C)c1cc(NC(=O)Nc2ccc(Oc3ccncc3)cc2)no1,230,,
COc1ccncc1NC(=O)c1cccc(Oc2ccc(NC(=O)Nc3ccc(Cl)c(C(F)(F)F)c3)cc2)c1,130,,
CC(C)(C)c1cc(NC(=O)Nc2ccc(Oc3cccc(C(=O)Nc4cccnc4)c3)cc2)no1,68,,
O=C(Nc1ccc(Oc2cccc(C(=O)NCCN3CCCCC3)c2)cc1)Nc1ccc(Cl)c(C(F)(F)F)c1,82,,
COc1ccc(C(F)(F)F)cc1NC(=O)Nc1ccc(Oc2cncc(C(=O)NCCN(C)C)c2)cc1,100,129,41
CCNC(=O)c1cc(Oc2ccc(NC(=O)Nc3ccc(Br)c(C(F)(F)F)c3)cc2)ccn1,27,,
CC(C)(C)c1cc(NC(=O)Nc2ccc(Oc3cccc(C(=O)Nc4ccccc4)c3)cc2)no1,370,,
CCNC(=O)c1cc(Oc2ccc(NC(=O)Nc3ccc(Cl)c(C(F)(F)F)c3)cc2)ccn1,26,,
COc1ccc(C(F)(F)F)cc1NC(=O)Nc1ccc(Oc2ccnc(C(=O)NCC(C)C)c2)cc1,500,,
CNC(=O)c1cc(Oc2ccc(NC(=O)Nc3ccc(Br)c(C(F)(F)F)c3)cc2)ccn1,6,,
COc1ccc(C(F)(F)F)cc1NC(=O)Nc1ccc(Oc2cncc(C(=O)NCCN3CCOCC3)c2)cc1,63,,
COCCNC(=O)c1cccc(Oc2ccc(NC(=O)Nc3ccc(Cl)c(C(F)(F)F)c3)cc2)c1,110,,
CNC(=O)c1cncc(Oc2ccc(NC(=O)Nc3cc(C(F)(F)F)ccc3OC)cc2)c1,61,≤ 4,≤ 4
CCCNC(=O)c1cccc(Oc2ccc(NC(=O)Nc3cc(C(C)(C)C)on3)cc2)c1,140,,
CNC(=O)c1cc(Oc2ccc(NC(=O)Nc3cc(C(C)(C)C)on3)cc2)ccn1,38,,
COc1ccc(C(F)(F)F)cc1NC(=O)Nc1ccc(Oc2cccc(C(=O)Nc3cccnc3)c2)cc1,100,,
O=C(Nc1ccc(Oc2cccc(C(=O)Nc3ccc(N4CCOCC4)cc3)c2)cc1)Nc1ccc(Cl)c(C(F)(F)F)c1,160,,
CCC1CCCN1CNC(=O)c1cccc(Oc2ccc(NC(=O)Nc3ccc(Cl)c(C(F)(F)F)c3)cc2)c1 (configuration not stated),270,,
CN(C)C(=O)c1cccc(Oc2ccc(NC(=O)Nc3cc(C(C)(C)C)on3)cc2)c1,5800,,
CN(C)c1ccc(NC(=O)c2cccc(Oc3ccc(NC(=O)Nc4ccc(Cl)c(C(F)(F)F)c4)cc3)c2)cc1,230,,
CC(C)(C)c1cc(NC(=O)Nc2ccc(Oc3ccccc3)cc2)no1,1100,,
